Measurements: article PMC9179932 (Nature chemical biology, 2022)
Read-outs that look alike come from different tables or passages of the source. Peptide text beside a SMILES is read from it.

Tests used:
[1] = test system: MV4;11 cells; assay: MV4; type: cell-based; details: 1 mM; for pyroptosis in PEPD−/− knockout cells / activity in control cells: 14 h; for lytic cell death / cytotoxicity in MV4;11 cells: PI uptake, CTG, CTF
[2] = test system: MV4;11 cells; assay: MV4; type: cell-based, human; details: for effect on CQ31-induced cell death / LDH release and GSDMD cleavage: WT MV4;11; for effect on CQ31-induced cell death: CQ31 10 μM; for effect on CQ31-induced cell death / effect on VP-OMe- and IP-OMe-induced LDH release and GSDMD cleavage: bortezomib 1 μM, VX-765 50 μM; for effect on CQ31-induced cell death / effect on VP-OMe- and IP-OMe-induced LDH release and GSDMD cleavage / LDH release and GSDMD cleavage in PEPD−/− vs control cells: 6 h; for effect on VP-OMe- and IP-OMe-induced LDH release and GSDMD cleavage: pretreatment; for LDH release and GSDMD cleavage: XP-OMes 1 mM, VbP 2 μM, 14 h; for PI uptake, GSDMD cleavage and LDH release in knockout cells: CASP1−/− and CARD8−/− MV4;11; for LDH release and GSDMD cleavage in PEPD−/− vs control cells: PEPD−/− MV4;11, 1 mM
Outline: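 MV4;11 cells (WT or knockouts) are plated at 5×10^5 per well. Treatments: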

[3] = test system: THP-1 cells; assay: THP-1 LDH release and GSDMD cleavage immunoblot; type: cell-based, human; details: for additional pyroptosis in DPP8/9−/− THP-1 cells: LDH release, GSDMD cleavage, CTG and CTF; for LDH release and GSDMD cleavage: WT THP-1, XP-OMes 1 mM, VbP 2 μM, 24 h; for PI uptake, GSDMD cleavage and LDH release in knockout cells: CASP1−/− and CARD8−/− THP-1
[4] = test system: resting primary T cells; assay: Pyroptosis in resting primary T cells; type: cell-based, human; details: for GSDMD cleavage in resting T cells: 1 mM, 18 h
Outline: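 Primary resting human CD3+ T cells (>90% purity) are thawed in RPMI/10% FBS and cultured with IL-2 30 U ml−1. Cells are treated with 1 mM for 18 h or 10 μM for 24 h. Analysis is by immunoblot for pyroptotic and apoptotic markers, with CTG viability after 24 h. Results are representative of two independent experiments.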

[5] = test system: N/TERT-1 keratinocytes; assay: NLRP1 inflammasome activation in N/TERT-1 keratinocytes; type: cell-based, human; details: XP-OMes 1 mM, VbP 10 μM, CQ31 10 μM, 16 h
Outline: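 N/TERT-1 immortalised keratinocytes seeded at 1×10^5 cells per well in 12-well plates, grown to 70% confluence, then treated with test compound for 16 h. Supernatants assayed for LDH activity with a commercial cytotoxicity kit; inflammasome readouts such as IL-18 processing assessed by immunoblotting.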

[6] = test system: human NLRP1 inflammasome; assay: Reconstituted human NLRP1 inflammasome in HEK 293T cells; type: cell-based; details: XP-OMes 1 mM, VbP 10 μM, CQ31 10 μM, 24 h
Outline: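 For ASC specks, HEK 293T cells (2.5×10^5 per well) are transfected with 10 ng FLAG-NLRP1, 5 ng V5-GFP-ASC and 985 ng RFP plasmid and allowed 24 h expression. They are treated 24 h, Hoechst-stained, and the % of cells with specks is scored by microscopy. For GSDMD cleavage, HEK 293T cells stably expressing CASP1/GSDMD get 0.02 μg NLRP1 and 0.01 μg ASC (2.0 μg total DNA), are treated 16–20 h later for 24 h, and are immunoblotted.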

[7] = test system: RAW264.7 cells; assay: Pyroptosis in RAW264.7 macrophages; type: cell-based, mouse; details: 24 h; for pyroptosis at fivefold higher concentration: 5 mM, CTF and CTG
[8] = test system: J774.1 macrophages; assay: Pyroptosis in J774.1 macrophages; type: cell-based, mouse; details: VbP 2 μM, 24 h
Outline: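 J774.1 cells are grown in RPMI/10% FBS, plated at 5×10^5 per well and treated 24 h (VbP 2 μM). Supernatant LDH is measured relative to Triton X-100 lysis (n = 3). For the dose series, 2,000 cells per well in 384-well plates get compound by pintool. CTF fluorescence is read after 30 min, then CTG luminescence after 2 min shaking and 10 min at 25 °C (n = 6).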

[9] = target: recombinant DPP9 (Homo sapiens, UniProt Q86TI2); assay: AP-AMC-based DPP9 substrate assay; type: biochemical; details: for effect of esterification on DPP9 inhibition: methyl ester vs free dipeptide
Outline: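 Recombinant DPP9 (1 nM) is dispensed into 384-well plates and test compound is added by pintool over a concentration series. Reaction starts with 25 μM AP-AMC. Cleavage is read as rising fluorescence (ex/em 380/460 nm) at 25 °C for 30 min.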

[10] = target: NLRP1–DPP9 interaction (Homo sapiens, UniProt Q86TI2); assay: DPP9 displacement from FLAG-NLRP1 on anti-FLAG beads; type: binding; details: VbP 10 μM; VP dipeptide 0.5, 5 mM; CQ31, CQ04 10 μM
[11] = test system: VbP-sensitive cell lines, including THP-1 cells; assay: Viability of VbP-sensitive AML cancer cell lines; type: cell-based, human; details: 24 h, CTG
Outline: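 Cell lines grown in RPMI/10% FBS are seeded at 2,000 cells per well in 384-well plates (25 μl). Test compound is pinned in at multiple concentrations and incubated 24 h at 37 °C, 5% CO2. CellTiter-Glo is added, plates are shaken 2 min and held 10 min at 25 °C, and luminescence is read.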

recombinant DPP9, sequence (Q86TI2 whole entry, species assumed): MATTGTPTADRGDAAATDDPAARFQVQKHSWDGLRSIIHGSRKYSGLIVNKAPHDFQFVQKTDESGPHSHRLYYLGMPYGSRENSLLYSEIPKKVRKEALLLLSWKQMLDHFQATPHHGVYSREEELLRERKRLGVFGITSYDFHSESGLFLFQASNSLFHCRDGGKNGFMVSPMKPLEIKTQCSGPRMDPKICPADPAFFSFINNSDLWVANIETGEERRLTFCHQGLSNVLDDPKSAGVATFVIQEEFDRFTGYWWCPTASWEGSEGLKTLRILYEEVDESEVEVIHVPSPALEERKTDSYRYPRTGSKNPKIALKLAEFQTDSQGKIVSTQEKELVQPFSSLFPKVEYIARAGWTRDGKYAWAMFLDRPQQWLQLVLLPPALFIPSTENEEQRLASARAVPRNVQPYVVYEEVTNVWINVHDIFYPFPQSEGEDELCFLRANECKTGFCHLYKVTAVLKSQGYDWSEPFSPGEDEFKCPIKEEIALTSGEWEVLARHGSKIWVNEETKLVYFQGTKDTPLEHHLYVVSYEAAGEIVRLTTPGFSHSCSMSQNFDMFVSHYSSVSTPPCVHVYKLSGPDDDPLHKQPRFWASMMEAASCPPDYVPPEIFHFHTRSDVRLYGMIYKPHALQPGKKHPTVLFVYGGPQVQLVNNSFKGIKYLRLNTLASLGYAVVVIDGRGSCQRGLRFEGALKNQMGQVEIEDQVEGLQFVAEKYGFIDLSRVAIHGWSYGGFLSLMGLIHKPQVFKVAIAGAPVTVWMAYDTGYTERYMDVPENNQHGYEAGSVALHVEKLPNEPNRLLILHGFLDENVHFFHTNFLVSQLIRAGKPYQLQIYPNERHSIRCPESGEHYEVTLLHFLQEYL
NLRP1–DPP9 interaction, sequence (Q86TI2 whole entry): as the sequence (Q86TI2 whole entry, species assumed) above

SMILES: COC(=O)[C@@H]1CCCN1C(=O)[C@@H]1CCCN1 [PP-OMe] (H-Pro-Pro-OMe)
- pyroptosis in PEPD−/− knockout cells [1]: induced pyroptosis
- activity in control cells [1]: inactive in control cells

SMILES: CC(C)C[C@H](NC(=O)[C@H](Cc1ccccc1)NC(=O)c1cnccn1)B(O)O [bortezomib, reference compound]
- apoptosis (PARP cleavage) [2]: caused considerable apoptosis
- effect on CQ31-induced cell death [2]: blocked CQ31-induced cell death
- effect on VP-OMe- and IP-OMe-induced LDH release and GSDMD cleavage [2]: completely blocked

SMILES: CC(C)[C@H](N)C(=O)N1CCC[C@H]1B(O)O [VbP, Val-boroPro, reference compound]
- LDH release and GSDMD cleavage [2]: induced the release of intracellular lactate dehydrogenase (LDH) and GSDMD cleavage
- additional pyroptosis in DPP8/9−/− THP-1 cells [3]: did not induce any additional pyroptosis
- LDH release and GSDMD cleavage [3]: induced the release of intracellular lactate dehydrogenase (LDH) and GSDMD cleavage
- pyroptosis in resting primary T cells ([4]; 10 μM, 24 h): induced pyroptosis
- NLRP1 inflammasome activation (LDH release, IL-18 cleavage and release) [5]: induced LDH release as well as IL-18 cleavage and release
- ASC speck formation [6]: triggered the formation of ASC specks
- activation of mNLRP1B1 (LDH release, GSDMD cleavage) ([7]; VbP 2 μM): activated mouse NLRP1B allele 1
- activation of mNLRP1B1 (LDH release) [8]: activated mouse NLRP1B allele 1

SMILES: COC(=O)[C@@H]1CCCN1C(=O)[C@@H](N)CCSC [MP-OMe] (H-Met-Pro-OMe)
- pyroptosis in PEPD−/− knockout cells [1]: induced pyroptosis
- activity in control cells [1]: inactive in control cells

SMILES: CC[C@H](C)[C@H](N)C(=O)N1CCC[C@H]1C(=O)OC [IP-OMe] (H-Ile-Pro-OMe)
- effect of esterification on DPP9 inhibition [9]: did not impact DPP9 inhibition
- lytic cell death / cytotoxicity in MV4;11 cells [1]: cytotoxic
- PI uptake, GSDMD cleavage and LDH release in knockout cells [2]: lack of PI uptake, GSDMD cleavage and LDH release
- LDH release and GSDMD cleavage in PEPD−/− vs control cells [2]: induced more LDH release and GSDMD cleavage
- LDH release and GSDMD cleavage [2]: induced the release of intracellular lactate dehydrogenase (LDH) and GSDMD cleavage
- PI uptake, GSDMD cleavage and LDH release in knockout cells [3]: lack of PI uptake, GSDMD cleavage and LDH release
- additional pyroptosis in DPP8/9−/− THP-1 cells [3]: did not induce any additional pyroptosis
- LDH release and GSDMD cleavage [3]: induced the release of intracellular lactate dehydrogenase (LDH) and GSDMD cleavage
- GSDMD cleavage in resting T cells [4]: induced GSDMD cleavage
- NLRP1 inflammasome activation (LDH release, IL-18 cleavage and release) [5]: did not induce NLRP1 inflammasome activation
- pyroptosis at fivefold higher concentration [7]: failed to trigger pyroptosis

SMILES: CC(C)[C@H](N)C(=O)N1CCC[C@H]1C(=O)O [Val-Pro, reference compound] (H-Val-Pro-OH)
- IC50 ([9]; read-out: IC50, DPP9 inhibition, Ala-Pro-aminomethylcoumarin (AP-AMC) substrate): 10 to 15 µM
- lytic cell death / cytotoxicity in MV4;11 cells [1]: did not induce lytic cell death
- disruption of NLRP1–DPP9 interaction (DPP9 elution) [10]: had no impact on the NLRP1 ternary complex

SMILES: COC(=O)[C@@H]1CCCN1C(=O)[C@@H](N)C(C)C [VP-OMe] (H-Val-Pro-OMe)
- effect of esterification on DPP9 inhibition [9]: did not impact DPP9 inhibition
- lytic cell death / cytotoxicity in MV4;11 cells [1]: cytotoxic
- PI uptake, GSDMD cleavage and LDH release in knockout cells [2]: lack of PI uptake, GSDMD cleavage and LDH release
- LDH release and GSDMD cleavage in PEPD−/− vs control cells [2]: induced more LDH release and GSDMD cleavage
- LDH release and GSDMD cleavage [2]: induced the release of intracellular lactate dehydrogenase (LDH) and GSDMD cleavage
- PI uptake, GSDMD cleavage and LDH release in knockout cells [3]: lack of PI uptake, GSDMD cleavage and LDH release
- additional pyroptosis in DPP8/9−/− THP-1 cells [3]: did not induce any additional pyroptosis
- LDH release and GSDMD cleavage [3]: induced the release of intracellular lactate dehydrogenase (LDH) and GSDMD cleavage
- concentration inducing cell death [11]: < 5 mM
- GSDMD cleavage in resting T cells [4]: induced GSDMD cleavage
- NLRP1 inflammasome activation (LDH release, IL-18 cleavage and release) [5]: did not induce NLRP1 inflammasome activation
- pyroptosis at fivefold higher concentration [7]: failed to trigger pyroptosis

SMILES: CCO[C@@H]1OC(=O)C[C@@H]1NC(=O)[C@@H]1CCCN1C(=O)[C@@H](NC(=O)c1ccc(N)c(Cl)c1)C(C)(C)C [VX-765, reference compound]
- effect on CQ31-induced cell death [2]: blocked CQ31-induced cell death
- effect on VP-OMe- and IP-OMe-induced LDH release and GSDMD cleavage [2]: completely blocked

SMILES: CCC(C)C(N)C(=O)N1CCCC1C(=O)O (stereo not drawn) [Ile-Pro, reference compound] (H-Ile-Pro-OH; configuration not given here)
- IC50 [9]: 10 to 15 µM
- lytic cell death / cytotoxicity in MV4;11 cells [1]: did not induce lytic cell death

SMILES: COC(=O)[C@@H]1CCCN1C(=O)[C@@H](N)CC(C)C [LP-OMe] (H-Leu-Pro-OMe)
- pyroptosis in PEPD−/− knockout cells [1]: induced pyroptosis
- activity in control cells [1]: inactive in control cells
